Article PMC10739612 (ACS Chemical Neuroscience, 2023)
Each block holds one compound with its values, some of them ahead of it.

Legend:
[1] = system: i3Neurons stably expressing LC3-RFP-GFP; test: LC3-RFP-GFP dual reporter live imaging in i3Neurons; assay type: cell-based, human
Outline: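 iPSC-derived i3Neurons stably expressing LC3-RFP-GFP, DIV 10; 0.1% DMSO or test compound 15 μM for 72 h, or BafA1 100 nM for 24 h. Live Fast Airyscan at 37 °C; single mid-cell scan, 488/560 nm. GFP+RFP+ vesicles scored as autophagosomes, RFP-only as autolysosomes. Autolysosome size and intensity from red-channel particle analysis. Three experiments, 60–70 cells per treatment; mean ± SEM.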

[2] = system: HeLa cells expressing eGFP-LC3; test: eGFP-LC3 puncta formation assay; assay type: cell-based
Outline: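 HeLa stably expressing eGFP-LC3, 3000 cells/well (384-well), 24 h at 37 °C, then 4 h compound exposure. PFA fixation (12 min RT), Hoechst 2 μg/mL; imaged at 10× (DAPI/FITC). Screen hits: Z' >0.4, CV <20%, z-score >2.199 in two replicates. EC50 from 12-point doses (300–0.146 or 1000–0.488 μM by series), excluding concentrations with <40% viability; three experiments in duplicate, mean ± SEM.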

Lamin A/C = target: T1, Lamin A/C (Homo sapiens, UniProt P02545); test: Pulldown validation and competition, immunoblot for Lamin A/C; assay type: binding; settings: Biotin-RH1115 50 μM, HeLa lysate
T1 sequence (P02545 1-566 limits assumed): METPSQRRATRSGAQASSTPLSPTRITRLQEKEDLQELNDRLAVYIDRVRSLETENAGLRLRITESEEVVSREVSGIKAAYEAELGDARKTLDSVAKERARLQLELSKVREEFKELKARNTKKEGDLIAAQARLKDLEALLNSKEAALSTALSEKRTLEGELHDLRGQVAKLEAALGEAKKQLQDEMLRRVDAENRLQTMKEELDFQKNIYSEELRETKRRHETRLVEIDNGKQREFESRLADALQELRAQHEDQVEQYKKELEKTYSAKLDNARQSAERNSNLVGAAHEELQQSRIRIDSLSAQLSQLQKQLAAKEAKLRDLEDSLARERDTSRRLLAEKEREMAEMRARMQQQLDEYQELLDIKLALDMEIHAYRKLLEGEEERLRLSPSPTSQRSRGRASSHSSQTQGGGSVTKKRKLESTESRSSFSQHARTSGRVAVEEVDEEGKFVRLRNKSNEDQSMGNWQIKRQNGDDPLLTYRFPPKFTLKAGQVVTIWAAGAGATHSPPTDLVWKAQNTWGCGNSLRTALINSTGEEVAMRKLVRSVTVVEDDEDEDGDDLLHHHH
Outline: (§1)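 HeLa grown 3 days to confluency; lysate cleared 18,000g, 30 min, 4 °C; protein by BCA. Streptavidin magnetic beads preloaded 2 h at 4 °C with biotinylated probe (50 μM) or biotin acid (50 μM). 500 μg lysate added (200 μL), 16 h; beads washed with PBS, eluted in 1× SDS loading buffer, immunoblotted. Competition: free test compound 100 μM added with lysate, 16 h, 4 °C.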

LAMP1 [3] = target: T2, LAMP1 (Homo sapiens, UniProt P11279); test: Pulldown validation and competition, immunoblot for LAMP1; assay type: binding; settings: Biotin-RH1115 50 μM, HeLa lysate
T2 sequence (P11279 29-417): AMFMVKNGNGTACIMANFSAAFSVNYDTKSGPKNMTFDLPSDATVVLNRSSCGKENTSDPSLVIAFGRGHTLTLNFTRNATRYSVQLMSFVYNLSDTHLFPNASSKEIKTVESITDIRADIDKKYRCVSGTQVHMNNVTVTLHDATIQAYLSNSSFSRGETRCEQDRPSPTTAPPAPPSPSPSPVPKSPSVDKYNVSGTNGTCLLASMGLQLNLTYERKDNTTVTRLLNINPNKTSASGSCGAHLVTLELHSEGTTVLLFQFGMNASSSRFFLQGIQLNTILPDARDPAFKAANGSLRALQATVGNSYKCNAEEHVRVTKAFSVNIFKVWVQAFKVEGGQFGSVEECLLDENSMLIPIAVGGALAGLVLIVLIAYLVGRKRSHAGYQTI
Outline: as §1

i3Neurons [4] = test: Cell viability assay in i3Neurons; assay type: cell-based, human; settings: 72 h from DIV 7; DS1040 20 μM, RH1096 40 μM, RH1103 40 μM, RH1115 15 μM
Outline: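 Viability check: DIV 10 i3Neurons on coated coverslips exposed 72 h (0.1% DMSO vehicle), fixed, immunostained for Tau and LAMP1. 5–6 random high-magnification fields per sample; neurons per unit area counted. Tau staining used to confirm normal morphology and neurite integrity. Mean ± SEM, three independent experiments.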

[5] = system: phosphorylation of the mTOR substrate p70S6K in HeLa cells; test: P70S6K and phospho-P70S6K immunoblotting; assay type: cell-based; settings: 1a 20 μM, 2a 40 μM, compared to rapamycin 1 μM
Outline: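 Same HeLa immunoblot workflow as for LC3, with test compound at 40 μM and 1% BSA for blocking. Probed for phospho-p70S6K and β-actin (anti-rabbit HRP secondary), then stripped and reprobed for total p70S6K; densitometry in ImageJ.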

[6] = system: LC3-II levels in HeLa cells; test: LC3 immunoblotting; assay type: cell-based; settings: 4 h, 1a 20 μM, 2a 40 μM, further increase with BafA1 100 nM
HeLa cells = test: Cell viability assay by nuclear count; assay type: cell-based; settings: 4 h, relative to DMSO
i3Neurons [7] = test: Analysis of lysosomal; assay type: cell-based, human; settings: 15 μM, 72 h, vs DMSO
Outline: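 DIV 10 i3Neurons on poly-L-ornithine/laminin-coated glass coverslips; 72 h exposure, 0.1% DMSO vehicle; fixed, LAMP1-immunostained, imaged by high-resolution confocal. Soma outlined, thresholded, ImageJ particle analysis (minimum 0.002 μm²) giving vesicle mean size, intensity and count per neuron. Three independent experiments, 20–25 neurons per treatment; mean ± SEM.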

LAMP1 [8] = test: LAMP1 expression immunoblotting in HeLa cells; assay type: cell-based; settings: 50 μM, 24 h, vs control
Outline: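 HeLa seeded at 300,000 cells/mL in 6-well plates; 0.1% DMSO or test compound 50 μM. Lysates cleared 12,000 rpm, 30 min, 4 °C; 10% SDS-PAGE, PVDF transfer; 5% blocker in TBS-T; primary antibody overnight 4 °C, HRP secondary 1 h RT; chemiluminescent detection; band quantification in ImageJ.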

Structure (SMILES): CO/C1=C\C(C)=C\[C@@H](C)[C@@H](O)[C@@H](C)C/C(C)=C/C=C/[C@H](OC)[C@@H]([C@@H](C)[C@@H](O)[C@H](C)[C@@]2(O)C[C@@H](O)[C@H](C)[C@@H](C(C)C)O2)OC1=O [BafA1, bafilomycin A1, reference compound]
percentage of autolysosomes ([1]; BafA1 100 nM 24 h, compared with RH1115 or DMSO): far less | number of autophagosomes per neuronal cell body ([1]; RH1115 15 μM 72 h, BafA1 100 nM 24 h): massively increased

EC50 ([2]; Homo sapiens, HeLa, 4 h, read-out: EC50 in the eGFP-LC3 puncta formation assay): 46.2 µM | Lamin A/C capture in pulldown eluent (western blot) (Lamin A/C): highly enriched
Structure (SMILES): O=C(CCCCC1SCC2NC(=O)NC21)NCCOCCOCCOCCn1nncc1CCCC(=O)OCC1CN(Cc2ccccc2)CC12CCN(CC1CCCCC1)CC2 (stereo not shown) [Biotin-RH1115, (2-Benzyl-8-(cyclohexylmethyl)-2,8-diazaspiro[4.5]decan-4-yl)methyl 4-(1-(13-Oxo-17-(2-oxohexahydro-1H-thieno[3,4-d]imidazol-4-yl)-3,6,9-trioxa-12-azaheptadecyl)-1H-1,2,3-triazol-5-yl)butanoate]
glycosylated LAMP1 capture in pulldown eluent (western blot) (LAMP1 [3]): pulled down and concentrated in the eluent

Structure (SMILES): CCCn1cc(CN2CCc3nc(N4CCN(C)CC4)[nH]c(=O)c3CC2)c2ccccc21 [Compound 1a, 2-(4-Methylpiperazin-1-yl)-7-((1-propyl-1H-indol-3-yl)methyl)-3,5,6,7,8,9-hexahydro-4H-pyrimido[4,5-d]azepin-4-one]
cytotoxicity in i3Neurons (cell density at end of treatment) (i3Neurons [4]): no overt cytotoxicity | phosphorylation of p70S6K (mTOR dependence of autophagy activation) [5]: mTOR-independent manner | LC3-II levels by western blot [6]: significant increase

Structure (SMILES): CCCn1cc(CN2CCc3nc(-c4ccccc4)[nH]c(=O)c3CC2)c2ccccc21 [Compound 1c, 2-Phenyl-7-((1-propyl-1H-indol-3-yl)methyl)-3,5,6,7,8,9-hexahydro-4H-pyrimido[4,5-d]azepin-4-one]
cytotoxicity (percent viability by nuclear count) (HeLa cells): increase in cell death at concentrations that are close to the concentrations that induced autophagy

Structure (SMILES): OCC1CN(Cc2ccccc2)CC12CCN(Cc1ccccn1)CC2 (stereo not shown) [Compound 2a, (2-Benzyl-8-(pyridin-2-ylmethyl)-2,8-diazaspiro[4.5]decan-4-yl)methanol]
cytotoxicity in i3Neurons (cell density at end of treatment) (i3Neurons [4]): no overt cytotoxicity | phosphorylation of p70S6K (mTOR dependence of autophagy activation) [5]: mTOR-independent manner | LC3-II levels by western blot [6]: significant increase

Structure (SMILES): OCC1CN(Cc2ccccc2)CC12CCN(Cc1ccccc1)CC2 (stereo not shown) [Compound 2b, (2,8-Dibenzyl-2,8-diazaspiro[4.5]decan-4-yl)methanol]
fold increase in potency compared to RH1096 (eGFP-LC3 puncta formation) ([2]; relative to RH1096): 3 fold | cytotoxicity in i3Neurons (cell density at end of treatment) (i3Neurons [4]): no overt cytotoxicity

Structure (SMILES): OCC1CN(Cc2ccccc2)CC12CCN(CC1CCCCC1)CC2 (stereo not shown) [Compound 2c, (2-Benzyl-8-(cyclohexylmethyl)-2,8-diazaspiro[4.5]decan-4-yl)methanol]
fold increase in potency compared to RH1096 (eGFP-LC3 puncta formation) ([2]; relative to RH1096): 6 fold | cytotoxicity in i3Neurons (cell density at end of treatment) (i3Neurons [4]): no overt cytotoxicity | autolysosome size relative to DMSO-treated condition ([1]; 15 μM, 72 h): ~3 times | total RFP intensity per autolysosome vesicle ([1]; 15 μM, 72 h, vs DMSO): increased | intensity of LAMP1 vesicles (i3Neurons [7]): increased | mean size of LAMP1 vesicles (i3Neurons [7]): increased | ratio of glycosylated/non-glycosylated LAMP1 (LAMP1 [8]): significant increase

Structure (SMILES): OCC1CN(Cc2ccccc2)CC12CCN(Cc1ccncc1)CC2 (stereo not shown) [Compound 2d, (2-Benzyl-8-(pyridin-4-ylmethyl)-2,8-diazaspiro[4.5]decan-4-yl)methanol]
fold decrease in potency compared to RH1096 (eGFP-LC3 puncta formation) ([2]; relative to RH1096): 2 fold
